Measurements as given in ChEMBL document CHEMBL1150331, “Preparation of piperazine derivatives as 5-HT7 receptor antagonists” (Bioorg Med Chem, 2008).

How the values were obtained:
[1] = molecular target: 5-hydroxytryptamine receptor 7 (Homo sapiens, UniProt P34969); experiment: Displacement of [3H]LSD from human recombinant 5HT7 receptor expressed in CHO cell membrane; type: cell membranes
Summary of the method: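 Membranes incubated with 3 nM [3H]LSD in 0.25 mL 50 mM Tris·HCl pH 7.4, 10 mM MgCl2, 0.5 mM EDTA, 90 min at 27 °C. Filtered on GF/C presoaked in 0.3% PEI and counted. Nonspecific binding with 0.5 uM methiothepin. 7-8 concentrations tested in duplicate, three assays. IC50 from nonlinear regression.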

[2] = molecular target: T1, 5-hydroxytryptamine receptor 1A (Homo sapiens, UniProt P08908); experiment: Displacement of [3H]8-OH-DPAT from human recombinant 5HT1A receptor expressed in CHOK1 cell membrane; type: cell membranes, CHO-K1
T1 sequence (P08908 whole entry): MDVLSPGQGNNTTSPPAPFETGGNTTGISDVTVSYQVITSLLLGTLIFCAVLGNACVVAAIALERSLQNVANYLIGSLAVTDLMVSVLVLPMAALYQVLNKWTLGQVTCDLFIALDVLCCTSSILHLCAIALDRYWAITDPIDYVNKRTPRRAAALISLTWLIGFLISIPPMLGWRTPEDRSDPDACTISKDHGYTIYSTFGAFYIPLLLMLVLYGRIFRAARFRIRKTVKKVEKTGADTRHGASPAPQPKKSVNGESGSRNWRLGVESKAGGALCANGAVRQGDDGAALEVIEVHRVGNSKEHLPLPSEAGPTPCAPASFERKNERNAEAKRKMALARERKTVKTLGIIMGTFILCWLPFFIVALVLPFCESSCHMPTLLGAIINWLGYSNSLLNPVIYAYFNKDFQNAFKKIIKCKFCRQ
Summary of the method: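 Radioligand 0.5 nM [3H]8-OH-DPAT with receptor membranes in 0.25 mL 50 mM Tris·HCl pH 7.4, 1 mM EDTA, 2.5 mM MgCl2. Incubated 30 min at 37 °C. Stopped by rapid filtration on GF/C filters presoaked in 0.3% polyethylenimine, then scintillation counted. Nonspecific binding defined with methiothepin.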

[3] = molecular target: 5-hydroxytryptamine receptor 2A (Homo sapiens, UniProt P28223); experiment: Displacement of [3H]ketanserin from human recombinant 5HT2A receptor expressed in CHOK1 cell membrane; type: cell membranes, CHO-K1
Summary of the method: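 Frozen membranes with 1 nM [3H]ketanserin in 50 mM Tris·HCl pH 7.4. Incubated 15 min at 37 °C. Harvested onto GF/C filters presoaked in 0.05% Brij. Nonspecific binding defined with mianserin.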

[4] = molecular target: T2, 5-hydroxytryptamine receptor 2C (Homo sapiens, UniProt P28335); experiment: Displacement of [3H]mesulergine from human recombinant 5HT2C receptor expressed in CHOK1 cell membrane; type: cell membranes, CHO-K1
T2 sequence (P28335 whole entry): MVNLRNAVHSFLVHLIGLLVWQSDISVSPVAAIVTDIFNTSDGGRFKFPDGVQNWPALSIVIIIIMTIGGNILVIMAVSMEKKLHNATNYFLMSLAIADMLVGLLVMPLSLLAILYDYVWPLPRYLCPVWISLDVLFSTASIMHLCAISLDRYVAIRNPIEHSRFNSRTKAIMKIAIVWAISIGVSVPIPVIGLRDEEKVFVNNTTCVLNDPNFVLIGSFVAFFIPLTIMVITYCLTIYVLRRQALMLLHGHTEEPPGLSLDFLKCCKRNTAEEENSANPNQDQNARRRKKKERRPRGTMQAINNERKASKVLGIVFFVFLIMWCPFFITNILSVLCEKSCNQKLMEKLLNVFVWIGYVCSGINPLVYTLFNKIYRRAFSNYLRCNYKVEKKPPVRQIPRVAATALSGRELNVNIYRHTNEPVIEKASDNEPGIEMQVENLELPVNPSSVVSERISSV
Summary of the method: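 Frozen membranes with 1 nM [3H]mesulergine in 50 mM Tris·HCl pH 7.7 containing 0.1% ascorbic acid and pargyline. Incubated 30 min at 37 °C. Stopped by rapid filtration through GF/C filters presoaked in 1% BSA. Nonspecific binding defined with mianserin.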

[5] = molecular target: 5-hydroxytryptamine receptor 6 (Homo sapiens, UniProt P50406); experiment: Displacement of [3H]LSD from human 5HT6 receptor expressed in HeLa cells; type: cell-based
Summary of the method: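 HeLa-cell membranes with 1.8 nM [3H]LSD in 0.25 mL 50 mM Tris·HCl pH 7.4, 10 mM MgCl2, 0.5 mM EDTA. Incubated 60 min at 37 °C. Terminated by filtration through GF/C filters presoaked in 0.3% polyethylenimine. Methiothepin used for nonspecific binding.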

Chain of 5-hydroxytryptamine receptor 2A (P28223 whole entry): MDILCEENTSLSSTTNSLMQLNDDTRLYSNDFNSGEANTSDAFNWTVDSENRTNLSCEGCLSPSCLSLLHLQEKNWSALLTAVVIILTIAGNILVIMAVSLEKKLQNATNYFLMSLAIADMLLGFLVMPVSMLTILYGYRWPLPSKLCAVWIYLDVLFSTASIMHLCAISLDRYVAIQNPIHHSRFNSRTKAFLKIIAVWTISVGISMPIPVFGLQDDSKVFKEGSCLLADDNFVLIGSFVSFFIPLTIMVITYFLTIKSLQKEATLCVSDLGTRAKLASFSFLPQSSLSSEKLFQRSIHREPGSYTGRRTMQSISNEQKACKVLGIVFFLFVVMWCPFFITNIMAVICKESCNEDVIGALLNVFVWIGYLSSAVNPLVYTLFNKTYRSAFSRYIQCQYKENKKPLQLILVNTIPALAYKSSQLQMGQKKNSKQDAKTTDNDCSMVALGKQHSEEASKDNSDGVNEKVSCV
Chain of 5-hydroxytryptamine receptor 6 (P50406 whole entry): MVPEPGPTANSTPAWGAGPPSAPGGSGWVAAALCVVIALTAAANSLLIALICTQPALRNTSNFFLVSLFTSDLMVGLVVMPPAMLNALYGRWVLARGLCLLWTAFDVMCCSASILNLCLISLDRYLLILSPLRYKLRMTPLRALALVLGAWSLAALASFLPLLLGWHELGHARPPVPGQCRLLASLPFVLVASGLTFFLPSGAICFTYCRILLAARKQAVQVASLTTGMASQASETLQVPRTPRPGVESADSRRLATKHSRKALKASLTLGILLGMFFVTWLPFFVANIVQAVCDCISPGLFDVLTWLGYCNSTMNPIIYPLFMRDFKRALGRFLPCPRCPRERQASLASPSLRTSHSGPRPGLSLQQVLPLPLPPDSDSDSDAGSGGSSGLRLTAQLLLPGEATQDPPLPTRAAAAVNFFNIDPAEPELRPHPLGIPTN
Chain of 5-hydroxytryptamine receptor 7 (P34969 whole entry): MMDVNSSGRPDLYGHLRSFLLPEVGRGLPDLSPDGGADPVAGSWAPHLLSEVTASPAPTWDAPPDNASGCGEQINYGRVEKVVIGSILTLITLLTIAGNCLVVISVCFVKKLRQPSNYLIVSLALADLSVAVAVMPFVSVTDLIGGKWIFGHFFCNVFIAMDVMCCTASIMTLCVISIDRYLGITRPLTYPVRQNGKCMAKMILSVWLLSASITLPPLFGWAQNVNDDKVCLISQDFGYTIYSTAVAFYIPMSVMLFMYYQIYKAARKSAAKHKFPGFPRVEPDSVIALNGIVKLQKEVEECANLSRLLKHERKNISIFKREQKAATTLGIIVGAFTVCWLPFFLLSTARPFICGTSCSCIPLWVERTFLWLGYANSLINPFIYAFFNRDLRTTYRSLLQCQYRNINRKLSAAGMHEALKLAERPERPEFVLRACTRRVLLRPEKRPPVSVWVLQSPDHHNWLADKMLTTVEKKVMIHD

Row | SMILES | IC50 [1] [µM] | IC50 [2] [µM] | IC50 [3] [µM] | IC50 [4] [µM] | IC50 [5] [µM]
1 | COc1ccc(S(=O)(=O)NCCCN2CCN(c3ccc(C(C)=O)cc3)CC2)cc1 | > 10 | – | – | – | –
2 | COc1ccc(S(=O)(=O)NC(C)CCN2CCN(c3ccccc3OC)CC2)cc1 (stereo not given) | 0.58 | – | – | – | –
3 | COc1ccc(S(=O)(=O)NC(C)CCN2CCN(c3cccc(C(F)(F)F)c3)CC2)cc1 (stereo not given) | 0.107 | 0.039 | 1.82 | 1.35 | 6.92
4 | COc1ccc(S(=O)(=O)NCCCN2CCN(c3cccc(OC)c3)CC2)cc1 | 0.339 | – | – | – | –
5 | O=S(=O)(NCCCN1CCN(Cc2ccccc2)CC1)c1ccc2ccccc2c1 | 0.476 | – | – | – | –
6 | COc1ccc(N2CCN(CCCNS(=O)(=O)c3ccc(OC)cc3)CC2)cc1 | 9.31 | – | – | – | –
7 | COc1ccc(S(=O)(=O)NCCCN2CCN(c3ccccc3OC)CC2)cc1 | – | 0.272 | 5.17 | 9.67 | > 10
8 | COc1ccc(S(=O)(=O)NCCCN2CCN(c3ccc(F)cc3)CC2)cc1 | 0.047 | 0.039 | 0.074 | 4.89 | > 10
9 | COc1ccc(S(=O)(=O)NCCCN2CCN(C(=O)c3ccco3)CC2)cc1 | > 10 | – | – | – | –
10 | COc1ccc(S(=O)(=O)NCCCN2CCN(C(=O)OCc3ccccc3)CC2)cc1 | > 10 | – | – | – | –
11 | COc1ccc(S(=O)(=O)NCCCN2CCN(c3ccc(Cl)c(Cl)c3)CC2)cc1 | 0.103 | – | – | – | –
12 | COc1ccc(S(=O)(=O)NCCCN2CCN(c3ccccc3F)CC2)cc1 | 0.289 | – | – | – | –
13 | O=S(=O)(NCCCN1CCN(Cc2ccccc2)CC1)c1ccccc1 | 0.949 | – | – | – | –
14 | COc1ccc(S(=O)(=O)NC(C)CCN2CCN(c3ccccc3)CC2)cc1 (stereo not given) | 0.377 | – | – | – | –
15 | COc1ccc(S(=O)(=O)NCCCN2CCN(c3ccc([N+](=O)[O-])cc3)CC2)cc1 | > 10 | – | – | – | –
16 | COc1ccc(S(=O)(=O)NC(C)CCN2CCN(c3ccc(F)cc3)CC2)cc1 (stereo not given) | 0.373 | – | – | – | –

Continued, values first:

Row | IC50 [1] [µM] | IC50 [2] [µM] | IC50 [3] [µM] | IC50 [4] [µM] | IC50 [5] [µM] | SMILES
17 | 0.012 | 0.029 | 0.095 | 0.091 | 1.96 | O=S(=O)(NCCCN1CCN(c2cccc(C(F)(F)F)c2)CC1)c1ccc2ccccc2c1
18 | 0.567 | – | – | – | – | O=S(=O)(NCCCN1CCN(c2ccc(C(F)(F)F)cc2)CC1)c1ccc2ccccc2c1
19 | > 10 | – | – | – | – | COc1ccc(S(=O)(=O)NCCCN2CCN(c3ccccc3)CC2)cc1
20 | 3.24 | – | – | – | – | COc1ccc(N2CCN(CCCNS(=O)(=O)c3ccc4ccccc4c3)CC2)cc1
21 | 0.14 | – | – | – | – | O=S(=O)(NCCCN1CCN(c2ccccc2F)CC1)c1ccc2ccccc2c1
22 | 0.681 | – | – | – | – | O=S(=O)(NCCCN1CCN(c2ccccc2)CC1)c1ccc2ccccc2c1
23 | 0.384 | – | – | – | – | COc1ccc(S(=O)(=O)NCCCN2CCN(c3ccc(C(F)(F)F)cc3)CC2)cc1
24 | 0.124 | 0.215 | 0.019 | 0.215 | 0.768 | O=S(=O)(NCCCN1CCN(c2ccc(Cl)c(Cl)c2)CC1)c1ccc2ccccc2c1
25 | 0.223 | – | – | – | – | COc1cccc(N2CCN(CCCNS(=O)(=O)c3ccc4ccccc4c3)CC2)c1
26 | 0.02 | 0.0046 | 0.085 | 0.241 | 2.63 | COc1ccccc1N1CCN(CCCNS(=O)(=O)c2ccc3ccccc3c2)CC1
27 | 0.089 | 0.044 | 0.352 | 0.057 | 2.84 | COc1ccc(S(=O)(=O)NCCCN2CCN(c3cccc(C(F)(F)F)c3)CC2)cc1
28 | 0.053 | – | – | – | – | O=S(=O)(NCCCN1CCN(c2ccc(F)cc2)CC1)c1ccc2ccccc2c1
